Reference: ChEMBL document CHEMBL1255259, “Phosphorothioate-modified oligodeoxynucleotides inhibit human cytomegalovirus replication by blocking virus entry” (Antimicrob Agents Chemother, 2008)
Activity calls are given as the source filed them. The calls are words filed in the database; no cut-off is given here.

Experiments:
[1] = Cytotoxicity against HELF assessed as cell viability after 6 days by MTT assay; assay type: cell-based; details: human, HELF cells
Summary of the method: (§1)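 HELF exposed to rising ODN concentrations (up to 10 μM) for 6 days; viable cells measured by MTT. CC50 taken as concentration that cuts viability to 50%.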

[2] = test system: Human alphaherpesvirus 1; assay: Antimicrobial activity against Human herpesvirus 1 infected in compound pretreated HELF assessed as inhibition of viral replication at 0.1 uM; assay type: functional, organism-based
Summary of the method: (§2)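 HELF pretreated with ODN (0.1 or 1 μM) 1 h before infection with a clinical HSV-1 isolate at MOI 0.1; ODN kept in medium after 2 h adsorption. Harvest at 48 h p.i., sonication, plaque titration on Vero cells. Means ± SD of three independent experiments.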

[3] = test system: Human alphaherpesvirus 1; assay: Antimicrobial activity against Human herpesvirus 1 infected in compound pretreated HELF assessed as inhibition of viral replication at 1 uM; assay type: functional, organism-based; summary of the method: as §2
[4] = test system: Human betaherpesvirus 5; assay: Antimicrobial activity against Human cytomegalovirus AD169 infected in 1 uM compound pretreated HELF assessed as inhibition of viral replication measured after 6 days post-infection; assay type: functional, organism-based
Summary of the method: (§3)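 HELF pretreated with ODN 1 h before infection with HCMV AD169 (MOI 1); ODN kept in medium after 2 h adsorption at 37°C. At 6 days p.i., cells plus supernatants sonicated and titrated by plaque assay on HELF; plaques counted microscopically, expressed as PFU/ml (log10) or % of control. IC50/IC90 by linear regression; duplicate wells, three independent experiments, means ± SD.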

[5] = test system: Human betaherpesvirus 5; assay: Antimicrobial activity against Human cytomegalovirus AD169 infected in compound pretreated HELF assessed as inhibition of viral replication measured after 6 days post-infection; assay type: functional, organism-based; details: Human betaherpesvirus 5, AD169, HELF; summary of the method: as §3
[6] = test system: Human betaherpesvirus 5; assay: Antimicrobial activity against 0.1 uM compound pretreated Human cytomegalovirus AD169 infected in HELF assessed as reduction in viral titer 37 degC; assay type: functional, organism-based
Summary of the method: (§4)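 HCMV AD169 (10^4 PFU) incubated with ODN at 0.1 μM at 4 or 37°C for various times; samples then diluted to bring ODN below an antivirally active level; residual infectivity titrated by plaque assay on HELF. Means ± SD of three independent experiments.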

[7] = test system: Vesicular stomatitis Indiana virus; assay: Antimicrobial activity against Vesicular stomatitis Indiana virus infected in compound pretreated HELF assessed as inhibition of viral replication; assay type: functional, organism-based
Summary of the method: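 HELFs exposed to ODN (0.1 or 1 μM) for 1 h, then infected with VSV serotype Indiana at MOI 1 (2 h adsorption, 37°C). ODN kept in the medium until 48 h p.i. Cells and supernatants were pooled, sonicated and titrated by plaque assay on HELFs. Data are means ± standard deviations of three independent experiments, duplicate wells.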

[8] = test system: Human betaherpesvirus 5; assay: Antimicrobial activity against Human cytomegalovirus AD169 infected in HELF assessed as inhibition of viral replication at 1 uM measured after 6 days post-infection; assay type: functional, organism-based
[9] = test system: Human betaherpesvirus 5; assay: Antimicrobial activity against Human cytomegalovirus AD169 infected in 0.1 uM compound pretreated HELF assessed as inhibition of viral replication measured after 6 days post-infection; assay type: functional, organism-based; summary of the method: as §3
[10] = test system: Human betaherpesvirus 5; assay: Antimicrobial activity against 0.1 uM compound pretreated Human cytomegalovirus AD169 infected in HELF assessed as reduction in viral titer at 4 degC; assay type: functional, organism-based; summary of the method: as §4
[11] = Antimicrobial activity against Murine cytomegalovirus (strain Smith) infected in compound pretreated mouse NIH 3T3 cells assessed as inhibition of viral replication; assay type: functional, cell-based; details: Murid betaherpesvirus 1, NIH3T3
Summary of the method: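 NIH 3T3 pretreated 1 h with ODN, infected with MCMV Smith (MOI 1); ODN kept after 2 h adsorption at 37°C. Harvest at 6 days p.i., sonication, plaque assay on NIH 3T3; IC50 from plaque reduction. Means ± SD, three experiments.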

[12] = test system: Human betaherpesvirus 5; assay: Antimicrobial activity against Human cytomegalovirus AD169 infected in HELF assessed as inhibition of viral replication at 0.1 uM measured after 6 days post-infection; assay type: functional, organism-based
[13] = Cytotoxicity against HELF assessed as cell viability by MTT assay after 6 days at <=10 uM; assay type: cell-based; details: human, 144 h; summary of the method: as §1
[14] = test system: unidentified adenovirus; assay: Antimicrobial activity against unidentified adenovirus infected in compound pretreated HELF assessed as inhibition of viral replication; assay type: functional, organism-based
Summary of the method: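 HELF pretreated 1 h with ODN (0.1 or 1 μM), infected with an adenovirus clinical isolate (MOI 1); ODN kept after 2 h adsorption. Harvest at 4 days p.i., sonication, plaque titration on HELF. Means ± SD, three experiments.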

[15] = test system: Human betaherpesvirus 5; assay: Antimicrobial activity against Human herpesvirus 5 strain AD169 infected in HELF assessed as pp65 nuclear localization at 0.1 uM after 2 hrs […]; assay type: functional, organism-based

Q: For `Cc1cn([C@H]2C[C@H](OP(O)(O)=S)[C@@H](COP(O)(=S)O[C@H]3C[C@H](n4cc(C)c(=O)[nH]c4=O)O[C@@H]3COP(O)(=S)O[C@H]3[C@@H](O)[C@H](n4ccc(N)nc4=O)O[C@@H]3COP(O)(=S)O[C@H]3[C@@H](O)[C@H](n4cnc5c(=O)[nH]c(N)nc54)O[C@@H]3COP(O)(=S)O[C@H]3C[C@H](n4cc(C)c(=O)[nH]c4=O)O[C@@H]3COP(O)(=S)O[C@H]3[C@@H](O)[C@H](n4cnc5c(=O)[nH]c(N)nc54)O[C@@H]3COP(O)(=S)O[C@H]3C[C@H](n4cc(C)c(=O)[nH]c4=O)O[C@@H]3COP(O)(=S)O[C@H]3C[C@H](n4cc(C)c(=O)[nH]c4=O)O[C@@H]3COP(O)(=S)O[C@H]3C[C@H](n4cc(C)c(=O)[nH]c4=O)O[C@@H]3COP(O)(=S)O[C@H]3C[C@H](n4cc(C)c(=O)[nH]c4=O)O[C@@H]3COP(O)(=S)O[C@H]3[C@@H](O)[C@H](n4ccc(N)nc4=O)O[C@@H]3COP(O)(=S)O[C@H]3[C@@H](O)[C@H](n4cnc5c(=O)[nH]c(N)nc54)O[C@@H]3COP(O)(=S)O[C@H]3C[C@H](n4cc(C)c(=O)[nH]c4=O)O[C@@H]3COP(O)(=S)O[C@H]3[C@@H](O)[C@H](n4cnc5c(=O)[nH]c(N)nc54)O[C@@H]3COP(O)(=S)O[C@H]3C[C@H](n4cc(C)c(=O)[nH]c4=O)O[C@@H]3COP(O)(=S)O[C@H]3C[C@H](n4cc(C)c(=O)[nH]c4=O)O[C@@H]3COP(O)(=S)O[C@H]3C[C@H](n4cc(C)c(=O)[nH]c4=O)O[C@@H]3COP(O)(=S)O[C@H]3C[C@H](n4cc(C)c(=O)[nH]c4=O)O[C@@H]3COP(O)(=S)O[C@H]3[C@@H](O)[C@H](n4ccc(N)nc4=O)O[C@@H]3COP(O)(=S)O[C@H]3[C@@H](O)[C@H](n4cnc5c(=O)[nH]c(N)nc54)O[C@@H]3COP(O)(=S)O[C@H]3C[C@H](n4cc(C)c(=O)[nH]c4=O)O[C@@H]3COP(O)(=S)O[C@H]3[C@@H](O)[C@H](n4ccc(N)nc4=O)O[C@@H]3COP(O)(=S)O[C@H]3[C@@H](O)[C@H](n4cnc5c(=O)[nH]c(N)nc54)O[C@@H]3COP(O)(=S)O[C@H]3C[C@H](n4cc(C)c(=O)[nH]c4=O)O[C@@H]3CO)O2)c(=O)[nH]c1=O` (stereo partly specified), which CC50 at 144 h [1] is on record?
A: Its CC50 at 144 h is > 10 µM.

Q: And the inhibition [2]?
A: Its inhibition is “inactive”.

Q: What about the inhibition [3] of the same compound?
A: Its inhibition is “inactive”.

Q: And the inhibition [4]?
A: Its inhibition is “Active”.

Q: And the IC50 [5]?
A: Its IC50 is 0.03 µM.

Q: And the IC90 [5]?
A: The IC90 was 0.22 µM.

Q: What about the inhibition [6] of the same compound?
A: Its inhibition is “inactive”.

Q: And the inhibition [7]?
A: Its inhibition is “inactive”.

Q: What about the inhibition [8] of the same compound?
A: Its inhibition is “inactive”.

Q: And the inhibition [9]?
A: Its inhibition is “Active”.

Q: What about the inhibition [10] of the same compound?
A: The inhibition was “inactive”.

Q: And the IC50 [11]?
A: The IC50 was 0.02 µM.

Q: And the inhibition [12]?
A: The inhibition was “inactive”.

Q: And the Activity [13]?
A: Its Activity is “Non-toxic”.

Q: What about the inhibition [14] of the same compound?
A: The inhibition was “inactive”.

Q: And the inhibition [15]?
A: The inhibition was “Active”.
